Measurements: ChEMBL document CHEMBL1122328, “Hypolipidemic activity of phthalimide derivatives. 2. N-phenylphthalimide and derivatives” (1983)

Assays:
Rattus norvegicus [1] = assay: Effect on low density Protein Holtzman rats after 14 days administration; type: functional
Outline: (§1)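 Holtzman male rats (~400 g) given drug at 20 (mg/kg)/day for 14 days; on day 14 blood taken from the abdominal aorta and serum separated by centrifugation at 3500 rpm; lipid and protein content of the lipoprotein fractions measured.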

Mus musculus [2] = organism: Mus musculus; assay: In vitro effect on CF1 male mouse on Fatty acid synthetase; type: functional
Mus musculus [3] = assay: In vitro effect on CF1 male mouse on Fatty acid synthetase after 16 days at a dose of 10 (mg/kg)/day; type: functional
Outline: (§2)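 In vivo enzyme study. CF₁ male mice were dosed ip for 16 days in 1% CMC, and liver was homogenised to 10% in 0.25 M sucrose with 0.001 M EDTA. Enzymes assayed: acetyl-CoA synthetase as hydroxamate at 540 nm after 30 min at 37 °C; HMG CoA reductase with [1-¹⁴C]acetate in 9000g supernatant for 60 min at 37 °C; fatty acid synthetase with [2-¹⁴C]malonyl-CoA; acyltransferase with [³H]glycerol 3-phosphate and microsomes for 10 min; phosphatidate phosphohydrolase as released phosphate at 820 nm after 30 min. N = 6; reported as % control.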

Mus musculus [4] = assay: Effect on Serum triglceride levels on CF1 male mice at a dose of 50 (mg/kg)/day after 14 days; type: functional
Outline: (§3)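 CF1 male mice (~25 g), drug suspended in 1% carboxymethylcellulose in water, given ip daily for 16 days; n = 6; vehicle control. Tail-vein blood on days 9 and 16, serum cholesterol by modified Liebermann–Burchard reaction; day-14 serum triglyceride by commercial kit; expressed as % control.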

Mus musculus [5] = assay: Effect on Serum cholesterol levels on CF1 male mice at a dose of 12.5 (mg/kg)/day after 16 days; type: functional; outline: as §3
Mus musculus [6] = assay: In vitro effect on CF1 male mouse on phosphatidate phosphohydrolase after 16 days at a dose of 40 (mg/kg)/day; type: functional
Outline: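 CF1 male mice dosed ip daily for 16 days, drug suspended in 1% carboxymethylcellulose; liver taken as 10% homogenate in 0.25 M sucrose + 0.001 M EDTA. Phosphatidate phosphohydrolase measured as inorganic phosphate released from phosphatidic acid after 30 min, developed with ascorbic acid/ammonium molybdate, read at 820 nm. Expressed as % of 1% CMC vehicle control; N = 6.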

Mus musculus [7] = assay: Effect on cholesterol from CF1 male mice after 16 days at a dose of 10 (mg/kg/day); type: functional
Outline: (§4)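 CF1 male mice dosed ip for 16 days at 10–60 (mg/kg)/day; liver taken and 10% homogenate made in 0.25 M sucrose + 0.001 M EDTA; aliquot extracted by Folch and Bligh–Dyer methods, mg lipid weighed, cholesterol measured by Liebermann–Burchard method; n = 6; % of 1% CMC control.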

Mus musculus [8] = assay: In vitro effect on CF1 male mouse on Ac-CoA synthetase after 16 days at a dose of 40 (mg/kg)/day; type: functional; outline: as §2
Mus musculus [9] = assay: Effect on mg of lipid from CF1 male mice after 16 days at a dose of 40 (mg/kg/day); type: functional; outline: as §4
Rattus norvegicus [10] = assay: Effect on high density Protein Holtzman rats after 14 days administration; type: functional; outline: as §1
Mus musculus [11] = organism: Mus musculus; assay: In vitro effect on CF1 male mouse on phosphatidate phosphohydrolase; type: functional
Mus musculus [12] = assay: In vitro effect on CF1 male mouse on phosphatidate phosphohydrolase after 16 days at a dose of 20 (mg/kg)/day; type: functional; outline: as §2
Mus musculus [13] = assay: In vitro effect on CF1 male mouse on acyltransferase after 16 days at a dose of 40 (mg/kg)/day; type: functional; outline: as §2
Mus musculus [14] = assay: Effect on Serum triglceride levels on Hyperlipidemic induced mice After 14 days dosing.; type: functional
Outline: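 Mice fed atherogenic diet for 2 weeks to raise serum lipids, then given drug at 20 (mg/kg)/day ip for a further 2 weeks; serum cholesterol and triglyceride measured after the diet and after 14 days dosing; n = 6; compared with 1% CMC and diet-only controls; % control.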

Mus musculus [15] = organism: Mus musculus; assay: In vitro effect on CF1 male mouse on acyltransferase; type: functional
Mus musculus [16] = assay: Effect on neutral lipids from CF1 male mice after 16 days at a dose of 60 (mg/kg/day); type: functional
Outline: (§5)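 Dosing was ip in CF₁ male mice (~25 g) for 16 days, with compound suspended in 1% carboxymethylcellulose. Liver was then taken and homogenised to 10% in 0.25 M sucrose with 0.001 M EDTA. Lipid was extracted from a 2 mL aliquot by the Folch and Bligh–Dyer methods and total mg of lipid was weighed. Cholesterol (Liebermann–Burchard), triglycerides (kit), neutral lipids and phospholipids were then measured; N = 6; reported as % of vehicle control.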

Mus musculus [17] = assay: Effect on cholesterol from CF1 male mice after 16 days at a dose of 60 (mg/kg/day); type: functional; outline: as §4
Mus musculus [18] = assay: In vitro effect on CF1 male mouse on HMGCoA reductase after 16 days at a dose of 60 (mg/kg)/day; type: functional; outline: as §2
Mus musculus [19] = assay: In vitro effect on CF1 male mouse onAc-CoA carboxylase after 16 days at a dose of 10 (mg/kg)/day; type: functional; details: in the assay text read “In vivo” for “In vitro”
Outline: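 Mice (CF1 males) given agent ip daily for 16 days in 1% carboxymethylcellulose; liver 10% homogenate in 0.25 M sucrose + 0.001 M EDTA. Acetyl-CoA carboxylase first polymerized 30 min at 37 °C, then incubated 30 min at 37 °C with sodium [14C]bicarbonate (41.0 mCi/mmol); incorporated label counted. Activity as % of vehicle control; N = 6.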

Rattus norvegicus [20] = assay: Effect on high density Phospholipids Holtzman rats after 14 days administration; type: functional; outline: as §1
Mus musculus [21] = organism: Mus musculus; assay: In vitro effect on CF1 male mouse on Cholesterol side- chain oxidation; type: functional
Outline: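 In vitro test on 10% CF₁ male mouse liver homogenate (0.25 M sucrose, 0.001 M EDTA) with 2.5 μmol test drug. Assays: acetyl-CoA synthetase and citrate lyase as hydroxamate at 540 nm, 30 min, 37 °C; citrate exchange from [¹⁴C]citrate-loaded mitochondria after 10 min with drug; side-chain oxidation by ¹⁴CO₂ from [26-¹⁴C]cholesterol, 18 h, 37 °C; acetyl-CoA carboxylase by [¹⁴C]bicarbonate fixation after 30 min polymerization then 30 min at 37 °C.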

Mus musculus [22] = organism: Mus musculus; assay: In vitro effect on CF1 male mouse on HMGCoA reductase; type: functional
Mus musculus [23] = assay: In vitro effect on CF1 male mouse on acyltransferase after 16 days at a dose of 10 (mg/kg)/day; type: functional; outline: as §2
Rattus norvegicus [24] = assay: Effect on Serum triglceride levels on Holtzman rats at a dose of 10 (mg/kg)/day after 14 days; type: functional
Outline: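 Holtzman male rats (~200 g) dosed orally by intubation needle daily for 16 days, drug suspended in 1% carboxymethylcellulose; n = 6; vehicle control. Tail-vein serum cholesterol on days 9 and 16 by modified Liebermann–Burchard reaction; day-14 serum triglyceride by commercial kit; % control.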

Mus musculus [25] = assay: Effect on mg of lipid from CF1 male mice after 16 days at a dose of 60 (mg/kg/day); type: functional; outline: as §5
Mus musculus [26] = assay: Effect on Serum cholesterol levels on CF1 male mice at a dose of 100 (mg/kg)/day after 9 days; type: functional; outline: as §3
Mus musculus [27] = assay: Effect on Serum triglceride levels on CF1 male mice at a dose of 100 (mg/kg)/day after 14 days; type: functional; outline: as §3
Mus musculus [28] = assay: In vivo effect on CF1 male mouse on Lipid content after 16 days at a dose of 10 (mg/kg)/day

For `CC(=O)c1ccccc1N1C(=O)c2ccccc2C1=O`, the Control (Rattus norvegicus [1]) was 95%, the Control (Mus musculus [2]) was 107% and the Control (Mus musculus [3]) was 106%. It also gave a Control (Mus musculus [4]) of 53%, a Control (Mus musculus [5]) of 43% and a Control (Mus musculus [6]) of 54%. The Control (Mus musculus [7]) was 73%, the Control (Mus musculus [8]) was 59% and the Control (Mus musculus [9]) was 80%. It also gave a Control (Rattus norvegicus [10]) of 80%, a Control (Mus musculus [11]) of 65% and a Control (Mus musculus [12]) of 68%. The Control (Mus musculus [13]) was 43%, the Control (Mus musculus [14]) was 86% and the Control (Mus musculus [15]) was 54%. The Control (Mus musculus [16]) was 62%, the Control (Mus musculus [17]) was 82% and the Control (Mus musculus [18]) was 94%. The Control (Mus musculus [19]) was 8%, the Control (Rattus norvegicus [20]) was 446% and the Control (Mus musculus [21]) was 27%. The Control (Mus musculus [22]) was 91%, the Control (Mus musculus [23]) was 35% and the Control (Rattus norvegicus [24]) was 76%. It also gave a Control (Mus musculus [25]) of 80%, a Control (Mus musculus [26]) of 42% and a Control (Mus musculus [27]) of 59%. For the same compound, the Control (Mus musculus [28]) was 84%.
